Arrestin-AP2 inh: blocks beta-arrestin peptide binding to AP2 adaptin. inhibition, % at 10 µM. FITC-arrestin peptide / GST-AP2 beads, flow cytometry; AP2 beta2 appendage carries R879A mutation. AID 504490. 0.31% of 340,000 active;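 active = inhibition above a set limit, near 3 SD of compounds lacking own fluorescence, cut at about 54% in these data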
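System: GST-AP2 R879A glutathione beads | Also added: FITC-arrestin peptide, 50 nM | Times: 12 min plus 1 h, RT | Signal: Bead flow cytometry, FITC channel | Buffer or medium: PBS with 0.05% Tween 20 and 0.1% BSA | Read-out basis: Percent drop in bead-associated FITC signal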
UHRF1 binding: UHRF1 methyl-DNA binding inhibition | Q96T88 | UHRF1 binding to methylated oligo, TR-FRET | inhibition, % at 4.4 µM | 0.75% of 370,000 active; in the data active = inhibition above about 21%;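 note: UHRF1 SRA domain binding a hemimethylated CpG hairpin DNA probe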
Target sequence (Q96T88 whole entry, looked up, the tested form may be a part): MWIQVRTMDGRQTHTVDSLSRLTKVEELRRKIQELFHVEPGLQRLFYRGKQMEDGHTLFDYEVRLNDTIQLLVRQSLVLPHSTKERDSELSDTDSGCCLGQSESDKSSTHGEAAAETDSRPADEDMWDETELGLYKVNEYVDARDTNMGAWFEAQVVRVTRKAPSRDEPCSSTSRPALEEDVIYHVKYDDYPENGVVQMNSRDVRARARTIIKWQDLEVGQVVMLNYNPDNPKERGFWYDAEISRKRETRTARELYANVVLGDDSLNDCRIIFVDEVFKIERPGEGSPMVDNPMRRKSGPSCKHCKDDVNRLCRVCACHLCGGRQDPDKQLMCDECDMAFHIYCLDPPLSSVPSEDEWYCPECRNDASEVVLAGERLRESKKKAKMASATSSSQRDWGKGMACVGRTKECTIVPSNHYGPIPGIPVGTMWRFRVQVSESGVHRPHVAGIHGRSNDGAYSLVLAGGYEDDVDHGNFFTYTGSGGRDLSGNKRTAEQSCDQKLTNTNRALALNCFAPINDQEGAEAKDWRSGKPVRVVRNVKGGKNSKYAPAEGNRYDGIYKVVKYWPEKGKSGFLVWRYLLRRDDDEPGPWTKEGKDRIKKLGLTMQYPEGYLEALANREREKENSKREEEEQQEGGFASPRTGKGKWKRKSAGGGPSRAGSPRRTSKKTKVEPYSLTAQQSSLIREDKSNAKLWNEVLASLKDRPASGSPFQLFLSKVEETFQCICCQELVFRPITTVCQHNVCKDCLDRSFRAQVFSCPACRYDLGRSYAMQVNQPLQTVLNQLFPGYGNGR
MBD2 DNA inh: blocks human MBD2 binding to methylated DNA; Q9UBB5; TR-FRET, MBD2 binding to methylated oligonucleotide; inhibition, % at 4.4 µM; 0.31% of 370,000 active; AID 686964; in the data active = inhibition above about 13%
ABHD5-PLIN5 inh: ABHD5-PLIN5 protein interaction inhibition | Split G. princeps luciferase complementation, luminescence, 4 h | inhibition, % at 4 µM | 0.78% of 360,000 active | AID 602281;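 active = inhibition above the mean inhibition across every tested compound plus 3 SD, cut at about 22% in these data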
Rin1 Abl inh: blocks binding of human Rin1 to Abl | P00519+Q13671 | TR-FRET Rin1/Abl binding, biochemical | inhibition, % at 7.35 µM | 0.4% of 360,000 active | AID 588664; in the data active = inhibition above about 5%, passing the limit was not always enough
B2AR ag: agonists of human beta-2 adrenergic receptor inducing internalization; P07550; Am2.2-beta2AR cells, FAP receptor internalization, flow cytometry; response, % (no concentration beside the values); 0.43% of 340,000 active;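 active = response above a set limit, near 3 SD of response in nonfluorescent compounds, cut at about 42% in these data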
ABHD5 PLIN5 conf: confirmation of human ABHD5-PLIN5 interaction inhibitors; 67% of 2,200 active; inhibition, % at 4 µM; biochemical ABHD5-PLIN5 interaction, luminescence; AID 651612; shares compounds with ABHD5-PLIN5 inh; in the data active = inhibition above about 23%
HNF4 counter: HNF4 split-luciferase signal hit, counter-screen. shares compounds with ABHD5-PLIN5 inh. HNF4 dimerization, luminescence, biochemical. inhibition, % at 4 µM. 77% of 2,200 active. AID 651674;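 active = mean inhibition across replicate wells exceeding the computed hit threshold, cut at about 13% in these data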;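 note: light from luciferase halves that rejoin when HNF4 fusion proteins dimerize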
Numbers stand for hits; – = inactive; · = not tested or not shown. Hits are enriched below; roughly 2.5% of the tested compounds scored in any of these assays.

SMILES	Arrestin-AP2 inh	UHRF1 binding	MBD2 DNA inh	ABHD5-PLIN5 inh	Rin1 Abl inh	B2AR ag	ABHD5 PLIN5 conf	HNF4 counter
COc1ccc(-n2c(O)c(/C=C3\C=Nc4ccccc43)c(=O)[nH]c2=O)cc1	–	–	–	31	–	–	–	24
Cc1ccc(-c2nc(C3CCCN(S(=O)(=O)c4ccc(Cl)s4)C3)no2)cc1 (stereo not drawn)	·	–	–	·	·	·	·	·
COc1ccc2[nH]c(=O)c(C(c3nnnn3C(C)(C)C)N(Cc3ccco3)CC3CCCO3)cc2c1 (stereo not drawn)	–	–	–	24	–	–	28	72
CN(CC(=O)N1CCCC1)S(=O)(=O)c1ccc(Cl)cc1	–	–	–	27.1	–	–	–	–
COC(=O)C1=C(C(C)=O)C(c2ccc(C)cc2)n2nnnc2N1 (stereo not drawn)	–	–	–	–	–	–	·	·
O=C1NC(=Nc2ccc(O)cc2)S/C1=C\C=C\c1ccco1	–	–	–	33.1	–	–	27.2	44.7
CCOc1ncccc1C(=O)Nc1ccc(C)c(S(=O)(=O)N2CCCCCC2)c1	–	–	–	–	–	–	·	·
c1coc(-c2nc3ccccc3nc2-c2ccco2)c1	–	53.1	–	34.0	–	–	93.3	85.6
C=C(CN(C)C)C(=O)c1ccc(OC2OC(COC(C)=O)C(OC(C)=O)C(OC(C)=O)C2OC(C)=O)cc1 (stereo not drawn)	–	–	–	39	–	–	99	106
O=c1[nH]sc2ccccc12	–	–	–	65.0	–	–	65.8	109.3
CC1CCC(C(C)C)C(OC(=O)Cn2c(-c3ccc(Cl)cc3)[n+](C)c3ccccc32)C1 (stereo not drawn)	–	–	–	33.8	–	–	–	–
O=C1CC(Sc2nnnn2-c2ccccc2)C(=O)N1c1cccc(Cl)c1 (stereo not drawn)	–	–	–	37.0	–	–	62.1	104.3
O=[N+]([O-])c1cccc(OCCCN2CCC(C(O)(c3ccccc3)c3ccccc3)CC2)c1	·	–	–	·	·	·	·	·
c1coc(-c2cnc3ccccc3n2)c1	·	–	–	–	–	·	·	·
COc1ccc(/C=C/C(=O)c2cc(F)ccc2OC(=O)c2ccccc2OC)cc1OC	–	–	–	62.7	–	–	77.6	59.9
COc1ccc(/C=C2\CCC/C(=C\C=N\N(C)C)C2=O)cc1	–	–	–	36	–	–	36	72
C=C(C)/C=C1/CN(Cc2ccc3c(c2)OCO3)C(=N)N1C(=O)OCc1ccccc1	·	–	–	·	·	·	·	·
COC(=O)c1cc(-c2cccs2)c(=O)n2c1CCC2	·	–	–	·	·	·	·	·
Cc1ccc(CSc2nnc(-c3cc(-c4ccc(C)cc4)n[nH]3)n2N)cc1	·	–	–	·	·	·	·	·
O=S(=O)(c1ccccc1)c1nc(-c2ccccc2Cl)oc1NCCN1CCOCC1	–	–	–	–	–	–	·	·
CC(C)/C=C1\CC/C(=C\c2cccnc2)C1=O	–	–	–	39	–	–	75	58
CSc1nc(=O)[nH]nc1Sc1ccccc1	·	–	–	33	–	·	48	53
CC1(C)CC(=O)C=C(Nc2ccccc2NC(=O)c2cccc(F)c2F)C1	·	–	–	·	·	·	·	·
CC(=O)N(C1CC(C)C(C#N)(C#N)C1(C#N)C#N)N(C)C (stereo not drawn)	–	–	–	23.7	–	–	51.8	94.8
C=CCOC(=O)C(=O)/C=C/c1ccc2c(c1)Cc1ccccc1-2	–	–	–	35	–	–	77	71
SMILES	Arrestin-AP2 inh	UHRF1 binding	MBD2 DNA inh	ABHD5-PLIN5 inh	Rin1 Abl inh	B2AR ag	ABHD5 PLIN5 conf	HNF4 counter
O=C(NCc1cccnc1)/C(=C\c1ccc(-c2ccc(Cl)c(Cl)c2)o1)S(=O)(=O)c1ccccc1	–	–	–	77	–	95	101	97
CCCN1CCS(=O)(=O)N(Cc2cn(Cc3ccc(OC)cc3)nn2)C(C(=O)OC)C1 (stereo not drawn)	·	–	–	·	·	·	·	·
C=CCN1C(=O)[C@@H](CC(=O)NCCCN2CCCC2=O)[C@]2(C(=O)OCC)CCCCC/C=C/12	·	–	–	·	·	·	·	·
COCCNCC1C(Oc2ccc(Cl)cc2)C(=O)N1c1ccccc1C (stereo not drawn)	–	–	–	–	–	–	·	·
C#CCCN([C@@H](CC(C)C)C(=O)OC)S(=O)(=O)c1ccccc1Br	·	–	–	·	·	·	·	·
COc1cc2c(cc1OC)C(c1ccc(-c3ccc(Cl)cc3Cl)o1)=NCC2	–	–	–	–	–	–	·	·
O=C1/C(=C\c2ccco2)NC(=S)N1c1ccccc1	–	–	–	25	–	–	30	44
O=C(/C=C/c1ccc([N+](=O)[O-])cc1)c1ccccc(=O)c1O	–	–	–	65.8	–	–	98.4	90.7
O=C(Nc1ccc(F)cc1)OCCN1C(=O)CCC12CCC(c1ccc(Cl)cc1)CC2 (stereo not drawn)	·	–	–	·	·	·	·	·
CCOC(=O)c1c(NC(C)=O)sc2c1CCC(C=O)=C2Sc1ccccc1	–	–	–	65	–	–	76	17
COc1cccc(-c2cnc3c(NC=O)cc(-c4ccoc4)cn23)c1	·	–	–	25.7	–	·	30.3	36.7
Cc1sc2ncn(CC(=O)NCc3ccco3)c(=O)c2c1-c1ccc(F)cc1	–	–	–	29	–	–	56	62
COc1ccc(OC)c(S(=O)(=O)N2CCC(C(=O)N3CCN(C4CCCCC4)CC3)CC2)c1	·	–	–	·	·	·	·	·
Cc1cccc(NC(=O)CN2C(=O)N/C(=C/c3ccc(C)o3)C2=O)c1	–	88.4	–	61.2	–	–	35.2	98.7
CCOC(=O)N1CCN(C(=O)C[C@H]2C[C@@]3(C(=O)OC)C(=C[C@H](C(C)C)O[C@@H]3C3CC3)N(CCc3ccc(OC)c(OC)c3)C2=O)CC1	·	–	–	·	·	·	·	·
CCCCc1c(-c2ccccc2OC)ncn1Cc1ccc(Cl)cc1Cl	·	–	–	·	·	·	·	·
O=C(C=Cc1ccccc1)c1c[nH]c2ccccc2c1=O	–	–	–	27	–	–	74	63
CN(C)CCOC1(Cc2ccc(F)cc2)CCC(C(C)(C)C)CC1 (stereo not drawn)	–	–	–	25	–	–	33	–
CC(SC(=S)N(C)Cc1cccs1)C(=O)O (stereo not drawn)	–	–	–	–	–	–	·	·
CC[N+]1(C)CCC(O)(/C=C/c2ccccc2)C(C(=O)/C=C/c2ccccc2)C1 (stereo not drawn)	–	–	–	45	–	–	93	109
Fc1ccc(-[n+]2nc(Nc3ccccc3)sc2-c2c3ccccc3cc3ccccc23)cc1	–	–	–	25.1	–	–	–	–

Screening data (PubChem BioAssay)
